AUC, Kp and Drug metabolism data for two compounds are collected here from ChEMBL document CHEMBL4622977, “A CNS-Targeting Prodrug Strategy for Nuclear Receptor Modulators” (J Med Chem, 2020).

The nature of series [1]: AUC (0.5 to 6 hrs) in C57BL/6 mouse brain assessed as bezafibrate level at 9.14 umol/kg, ip by LC-MS/MS analysis. Conditions: in vivo. Also noted: time 0.5-6 hr, dose 9.14 umol/kg, route intraperitoneal. Format: ADME, organism-based. The gist of the method: (§1)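 Male wild-type C57BL/6 mice (8−10 weeks, n=3 per time point) received parent drug or equimolar prodrug at […] i.p. in DMSO. Brain and serum were collected at 0.5, 2 and 6 h. Parent acid was quantified by LC-MS/MS against vehicle-tissue standard curves with d₆-sobetirome internal standard. AUC0.5–6 h was computed from the time course; mean ± SEM.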

Series [2] can be described thus: AUC (0.5 to 6 hrs) in C57BL/6 mouse serum assessed as bezafibrate level at 9.14 umol/kg, ip by LC-MS/MS analysis. The note with it: in vivo. Format: ADME, organism-based. On the set-up: dose 9.14 umol/kg, time upper 6 hr, time lower 0.5 hr, route intraperitoneal. The gist of the method:
as §1

Series [3] is described as follows: Brain to serum concentration ratio, Kp of the compound in C57BL/6 mouse assessed as bezafibrate level at 9.14 umol/kg, ip by LC-MS/MS analysis. The class given is ADME, organism-based. The gist of the method:
(§2)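 Brain-to-serum ratio Kp was calculated from brain and serum parent-drug AUC0.5–6 h (ng/g*h). These AUCs came from male C57BL/6 mice (n=3 per time point) given parent drug or equimolar prodrug at […] i.p. in DMSO, sampled at 0.5, 2 and 6 h. Parent acid was quantified by LC-MS/MS with d₆-sobetirome internal standard.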

Series [4] in a line: Prodrug conversion in C57BL/6 mouse brain assessed as 4-chlorobenzoate formation at 9.14 umol/kg, ip measured up to 6 hrs by LC-MS/MS analysis. The note with it: in vivo, BLD = below limit of detection. Format: ADME, organism-based. The gist of the method:
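Male C57BL/6 mice (n=3) received prodrug at […] i.p. in DMSO. Brain was collected at 0.5, 2 and 6 h. The 4-chlorobenzoate cleavage product was sought by LC-MS/MS against a vehicle-brain standard curve with d₆-sobetirome internal standard; the limit was LoQ.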

A short description of series [5]: Prodrug conversion in C57BL/6 mouse brain assessed as bezafibrate level at 9.14 umol/kg, ip measured after 1 hr in presence of FAAH inhibitor PF-3845 by LC-MS/MS analysis. Format: ADME, organism-based. The note with it: in vivo. The gist of the method:
(§3)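 Male C57BL/6 mice (n=3) received PF-3845 at 1 mg/kg i.p., then prodrug at […] i.p. 1 h later; comparators received prodrug alone. Vehicle was DMSO. Whole brain was taken 1 h after prodrug and homogenized in water with d₆-sobetirome internal standard. It was extracted with EtOAc/MeCN and parent acid was measured by LC-MS/MS; mean ± SEM, 2-tailed unpaired t test.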

Series [6] has as its target T1, Fatty-acid amide hydrolase 2 (Homo sapiens, UniProt Q6GMR7).
T1 sequence (Q6GMR7 whole entry): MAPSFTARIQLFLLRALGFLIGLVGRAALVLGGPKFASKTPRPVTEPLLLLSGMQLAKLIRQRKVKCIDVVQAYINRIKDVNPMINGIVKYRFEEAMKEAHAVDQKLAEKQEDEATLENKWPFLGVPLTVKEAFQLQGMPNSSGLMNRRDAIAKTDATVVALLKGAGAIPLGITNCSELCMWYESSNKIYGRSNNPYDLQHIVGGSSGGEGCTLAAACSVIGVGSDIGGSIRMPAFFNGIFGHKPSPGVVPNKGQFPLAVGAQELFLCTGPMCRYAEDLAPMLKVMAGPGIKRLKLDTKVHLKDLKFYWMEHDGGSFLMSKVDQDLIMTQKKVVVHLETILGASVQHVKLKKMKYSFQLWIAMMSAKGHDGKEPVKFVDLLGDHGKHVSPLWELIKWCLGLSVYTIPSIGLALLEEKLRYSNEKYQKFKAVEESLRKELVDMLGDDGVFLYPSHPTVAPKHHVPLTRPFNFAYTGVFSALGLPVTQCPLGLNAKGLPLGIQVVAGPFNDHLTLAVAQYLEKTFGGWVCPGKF
Put plainly: Substrate activity at FAAH2 in human brain S9 fraction assessed as bezafibrate level at 100 uM measured after 15 mins by LC-MS/MS analysis. The class given is ADME, subcellular. Conditions: s9, 0.25 h. The gist of the method: (§4)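 Human brain S9 at 1 mg/mL, with or without […] PF-3845, was prewarmed 5 min at 37 °C. It was incubated 15 min at 37 °C with 100 µM prodrug (final), then quenched with MeCN/DMF containing d₆-sobetirome. Parent acid was measured by LC-MS/MS. FAAH-dependent level = untreated sample (n=3) minus mean PF-3845 samples (n>2).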

The nature of series [7]: Renal toxicity in C57BL/6 mouse assessed effect on Fasn gene expression in kidney at 9.14 umol/kg, ip administered once daily for 7 days by Trizol reagent based RT-qPCR analysis. Conditions: in vivo, 168 h. Format: organism-based. The gist of the method: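 Male C57BL/6 mice (n=5) were dosed once daily for 7 days i.p. with parent drug at […], equimolar prodrug, or vehicle. The vehicle was 1:1:8 Kolliphor:NMP:water. Target gene expression was compared between groups per tissue by 2-tailed unpaired t test.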
(Real-time PCR tracks product formation cycle by cycle.)

Series [8] is described as follows: AUC (0.5 to 6 hrs) in C57BL/6 mouse brain assessed as 2-(3-chloro-4-((3-((7-propyl-3-(trifluoromethyl)-benzo[d]isoxazol-6-yl)oxy)propyl)thio)phenyl)acetic acid level at 9.14 umol/kg, ip by LC-MS/MS analysis. On the set-up: time upper 6 hr, dose 9.14 umol/kg, time lower 0.5 hr, route intraperitoneal. Format: ADME, organism-based. The note with it: in vivo. The gist of the method: as §1

The nature of series [9]: AUC (0.5 to 6 hrs) in C57BL/6 mouse serum assessed as 2-(3-chloro-4-((3-((7-propyl-3-(trifluoromethyl)-benzo[d]isoxazol-6-yl)oxy)propyl)thio)phenyl)acetic acid level at 9.14 umol/kg, ip by LC-MS/MS analysis. The class given is ADME, organism-based. On the set-up: dose 9.14 umol/kg, time 0.5-6 hr, route intraperitoneal. Conditions: in vivo. The gist of the method:
as §1

Series [10] in a line: Brain to serum concentration ratio, Kp of the compound in C57BL/6 mouse assessed as 2-(3-chloro-4-((3-((7-propyl-3-(trifluoromethyl)-benzo[d]isoxazol-6-yl)oxy)propyl)thio)phenyl)acetic acid level at 9.14 umol/kg, ip by LC-MS/MS analysis. Format: ADME, organism-based. The gist of the method: as §2
The nature of series [11]: Prodrug conversion in C57BL/6 mouse brain assessed as 2-(3-chloro-4-((3-((7-propyl-3-(trifluoromethyl)-benzo[d]isoxazol-6-yl)oxy)propyl)thio)phenyl)acetic acid level at 9.14 umol/kg, ip measured after 1 hr in presence of FAAH inhibitor PF-3845 by LC-MS/MS analysis. Conditions: in vivo. Format: ADME, organism-based. The gist of the method:
as §3

Series [12] has as its target T2, Fatty-acid amide hydrolase 1 (Homo sapiens, UniProt O00519).
T2 sequence (O00519 whole entry): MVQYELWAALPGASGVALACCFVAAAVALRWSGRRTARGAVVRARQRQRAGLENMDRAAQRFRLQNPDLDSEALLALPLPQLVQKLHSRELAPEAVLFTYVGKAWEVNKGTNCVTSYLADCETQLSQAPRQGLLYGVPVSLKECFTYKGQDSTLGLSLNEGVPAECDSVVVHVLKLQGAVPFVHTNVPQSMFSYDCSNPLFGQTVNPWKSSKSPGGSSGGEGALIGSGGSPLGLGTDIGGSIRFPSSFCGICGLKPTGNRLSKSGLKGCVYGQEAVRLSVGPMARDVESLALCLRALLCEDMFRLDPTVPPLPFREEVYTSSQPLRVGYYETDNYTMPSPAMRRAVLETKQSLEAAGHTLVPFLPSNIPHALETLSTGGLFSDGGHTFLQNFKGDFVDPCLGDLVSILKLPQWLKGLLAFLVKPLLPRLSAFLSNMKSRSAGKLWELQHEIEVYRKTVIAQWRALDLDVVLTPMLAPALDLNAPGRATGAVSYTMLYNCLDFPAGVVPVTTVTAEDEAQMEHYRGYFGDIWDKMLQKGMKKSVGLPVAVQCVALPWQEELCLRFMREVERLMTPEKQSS
Put plainly: Substrate activity at FAAH1 in human brain S9 fraction assessed as 2-(3-chloro-4-((3-((7-propyl-3-(trifluoromethyl)-benzo[d]isoxazol-6-yl)oxy)propyl)thio)phenyl)acetic acid level at 100 uM measured after 15 mins by LC-MS/MS analysis. Conditions: s9, 0.25 h. Format: ADME, subcellular. The gist of the method: as §4

Consider `CNC(=O)C(C)(C)Oc1ccc(CCNC(=O)c2ccc(Cl)cc2)cc1`, for which the AUC in [1] turned out to be 26.3 ng·h/g; in [2], 470.6 ng·h/g. Moreover, the Kp in [3] is on record as 0.06. For the same compound, the Drug metabolism entry is on record as “Bld” in series [4], “Metabolite_Notdetected” in series [5], “Metabolite_Detected” in series [6] and “Metabolite_Detected” in [7].
For `CCCc1c(OCCCSc2ccc(CC(=O)NC)cc2Cl)ccc2c(C(F)(F)F)noc12`, the AUC in series [8] is 12.64 ng·h/g; in series [9], 276.5 ng·h/g. The Kp in [10] worked out at 0.05. For the same compound, the Drug metabolism entry in [11] and in series [12] was “Metabolite_Notdetected” each time.

In general, Kp refers to tissue or fluid exposure divided by exposure in the circulation.
